Shown are actives, neighbours in structure and some others; about 2.9% of the full set was active somewhere.
DDE Tn6 FP inh – disrupts Tn6 cyclic peptide binding to fibrin D-Dimer-E complex | actives 0.21% (n = 370,000) | inhibition, % at 8.3 µM | P02675 | AID 720509 | Fibrin DD(E) TRITC-Tn6 fluorescence polarization displacement;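 active means inhibition above a per-campaign cutoff: mean of compounds within control limits plus 3 SD, cut at about 15% in these data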
CendR NRP1 mod – NRP-1/CendR interaction modulation; FAM-RPARPAR peptide binding to NRP-1, fluorescence polarization; actives 0.85% (n = 360,000); inhibition, % at 25 µM; O14786;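 active means inhibition or corrected inhibition above about 18%, plus a signal ratio from 0.5 to 1.5, limit read from the data, passing the limit was not always enough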
Target sequence (O14786 whole entry, looked up): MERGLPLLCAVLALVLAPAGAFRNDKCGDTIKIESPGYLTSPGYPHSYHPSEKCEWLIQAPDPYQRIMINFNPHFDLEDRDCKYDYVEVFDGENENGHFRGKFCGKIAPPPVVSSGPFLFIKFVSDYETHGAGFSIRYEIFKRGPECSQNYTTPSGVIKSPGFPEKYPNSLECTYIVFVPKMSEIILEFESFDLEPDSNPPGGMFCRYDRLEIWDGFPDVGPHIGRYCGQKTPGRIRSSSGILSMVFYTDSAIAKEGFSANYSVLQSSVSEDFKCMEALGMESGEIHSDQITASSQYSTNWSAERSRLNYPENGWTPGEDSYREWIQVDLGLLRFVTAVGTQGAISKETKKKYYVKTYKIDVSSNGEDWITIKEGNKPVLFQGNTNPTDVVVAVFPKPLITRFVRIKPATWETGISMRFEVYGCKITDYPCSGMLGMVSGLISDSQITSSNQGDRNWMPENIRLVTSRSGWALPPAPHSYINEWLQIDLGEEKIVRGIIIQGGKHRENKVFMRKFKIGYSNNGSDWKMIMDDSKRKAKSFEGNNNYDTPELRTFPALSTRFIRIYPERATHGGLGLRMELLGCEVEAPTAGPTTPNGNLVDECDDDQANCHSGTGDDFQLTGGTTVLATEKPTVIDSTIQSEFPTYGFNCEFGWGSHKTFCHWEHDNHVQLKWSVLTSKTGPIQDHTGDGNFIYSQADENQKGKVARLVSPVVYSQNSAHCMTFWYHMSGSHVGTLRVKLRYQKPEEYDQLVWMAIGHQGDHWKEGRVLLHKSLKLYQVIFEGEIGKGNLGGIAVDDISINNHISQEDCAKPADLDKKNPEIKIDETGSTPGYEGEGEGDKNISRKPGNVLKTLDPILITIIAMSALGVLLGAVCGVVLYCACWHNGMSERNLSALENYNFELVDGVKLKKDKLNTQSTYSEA
CRFR2-BP antag – blocks CRF-induced signaling of the CRF-BP/CRF-R2 complex; actives 0.59% (n = 350,000); inhibition, % at 11.8 µM; HEK293 CRF-R2/CRF-BP, CRF-induced calcium fluorescence;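 active means inhibition of the ligand-induced calcium signal above about 50% at the single tested concentration, limit read from the data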
Tn7 DDE FP – DD(E)-Tn7 binding inhibition, primary FP screen. actives 0.13% (n = 370,000). inhibition, % at 8.3 µM. AID 720508. FP displacement of FITC-Tn7 peptide from fibrin DD(E); 0% = median of compound wells per plate;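 active means inhibition above the mean of compounds falling within the control limits plus 3 SD of them, cut at about 14% in these data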
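Assay system: Human fibrin DD(E) protein | Medium: Tris buffer with calcium and detergent, pH 7.8 | Reagent: 0.1 µM fluorescent Tn7 | Compound dosing: Single point at 8.3 µM | Times: 10 min preincubation, 3 h with tracer, room temperature | Detection: Fluorescence polarization of the labelled Tn7 tracer | Controls: Aha-Tn7 high control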
proKLK7 act – activators of human kallikrein-7 zymogen; activation, % at 7 µM; AID 652039; P49862; purified proKLK7, EDANS-DABCYL substrate fluorescence; 100% is mature enzyme control, 0% vehicle; actives 0.9% (n = 370,000);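 active means activation above the mean of all tested compounds plus 3 SD, computed per campaign excluding outliers beyond control limits, cut at about 13% in these data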
CRFR2-BP ag – agonists of human CRF-binding protein/CRF-R2 receptor complex; HEK293 CRF-R2/CRF-BP, calcium dye fluorescence (FLIPR); percent of saturating CRF peptide response; activation, % at 13.2 µM; actives 0.46% (n = 350,000); AID 588473;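 active means activation of at least 50%, plus an integration ratio under a set limit after plate pattern correction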
KLK7 act conf – confirmation of human kallikrein-7 zymogen activators | shares compounds with proKLK7 act | purified proKLK7, EDANS-DABCYL substrate fluorescence; scaled: vehicle 0, mature enzyme 100 | actives 68% (n = 3,200) | activation, % at 7 µM;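 active means activation, as change over the incubation, above the mean of all tested compounds plus 3 SD, cut at about 13% in these data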
EDANS interfere – optically interferes with EDANS-DABCYL signal, flagging KLK7 hits; shares compounds with proKLK7 act; EDANS-DABCYL substrate fluorescence interference, no enzyme, 4 h; solvent 0%, active enzyme control 100%; activation, % at 7 µM; actives 80% (n = 3,200);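 active means activation above the all-compound mean plus 3 SD, ignoring values outside control-based bounds, cut at about 4.8% in these data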;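 further: value is the 4 h activation minus the activation read at time zero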
EDANS interf – optically interferes with EDANS-DABCYL fluorescence, kallikrein-7 activator counter-screen | AID 720493 | actives 20% (n = 250) | EDANS-DABCYL peptide fluorescence interference, no enzyme | shares compounds with proKLK7 act | EC50, µM;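 active means compounds that raise the fluorescence signal in this interference counterscreen, with EC50 at or below 10 µM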;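 further: intact quenched peptide substrate alone read at 355 nm excitation and 520 nm emission; signal is fluorescence gain from T0 to T4 after four hours at room temperature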
Each line names hits and unclear results; the compound was inactive in the other large screens (follow-up assays come after a bar, where shown).

COc1ccc(CNC(=O)C[C@H]2C[C@H](C(=O)N(C(C)C)C(C)C)[C@@]3(C)c4[nH]c5cc(CCC(=O)N(C)C)ccc5c4CCN3C2=O)cc1OC	none
COc1ccc(OC)c(/C=N/NC(=O)CCc2c(C)n[nH]c2C)c1	proKLK7 act 16.8 | KLK7 act conf 32.3 | EDANS interfere 35.4
CCOC(=O)c1sc(NC(=O)c2cc(-c3ccccc3)nc3ccccc23)c(C#N)c1C	CRFR2-BP ag 53.1
Nc1ccc2nc(-c3cc(Cl)c(N)c(Cl)c3)[nH]c2c1	proKLK7 act 24 | KLK7 act conf 21 | EDANS interfere 13 | EDANS interf inactive
COC(=O)[C@]12C[C@H](CC(=O)NCc3cccc(C(F)(F)F)c3)C(=O)N(Cc3cccc4ccccc34)C1=C[C@H](C1CCCC1)O[C@@H]2C	none (no result: CendR NRP1 mod, CRFR2-BP antag, CRFR2-BP ag)
O=[N+]([O-])c1ccc(N/N=C/c2sc(N3CCOCC3)nc2-c2ccccc2)c(S(=O)(=O)Nc2ccccc2Cl)c1	CRFR2-BP ag 66.9
O=C(Oc1cc2oc(=O)c3c(c2cc1Cl)CCCC3)c1cccs1	proKLK7 act 62 | KLK7 act conf 260 | EDANS interfere 223
Cc1ccc(NC(=O)C(c2ccccc2)N2CCN(CC(=O)N3CCOCC3)CC2)cc1 (stereo not drawn)	none
CCOC(=O)[C@]12CCCCC/C=C\1N(Cc1ccc(OC)cc1)C(=O)[C@H]2CC(=O)N1CCCC1	none (no result: CendR NRP1 mod, CRFR2-BP antag, CRFR2-BP ag)
CC(NC(=O)Nc1nnc(C(F)(F)F)s1)(C(F)(F)F)C(F)(F)F	CRFR2-BP ag 59
COC(=O)C1CN(Cc2ccccc2)CCS(=O)(=O)N1Cc1cn(Cc2cccc(Cl)c2)nn1 (stereo not drawn)	none (no result: CendR NRP1 mod, CRFR2-BP antag, CRFR2-BP ag)
CN(Cc1ccccc1)C(=O)[C@@H]1CCCN1C(=O)[C@@H]1CCCN1C(=O)c1cccc(Cl)c1	CendR NRP1 mod 22 (no result: CRFR2-BP antag, CRFR2-BP ag)
Cc1oc2cc(O)ccc2c(=O)c1Oc1ccc(F)cc1	none
COC(=O)/C=C1\C(=O)N(c2nc3ccccc3s2)C(=S)N1c1ccc(F)cc1	CendR NRP1 mod 27
Cc1ccccc1C(=O)N1c2ccccc2OCC1C(C)(C)C (stereo not drawn)	none
COc1ccccc1C(c1c(O)nc(SC)[nH]c1=O)c1c(O)nc(SC)[nH]c1=O	none
COc1ccc(-n2nc(C(=O)NCC(=O)Nc3cc(OC)c(OC)c(OC)c3)c3ccccc3c2=O)cc1OC	proKLK7 act 42 | KLK7 act conf 66 | EDANS interfere 66
COc1ccc(OC)c(/C=N/NC(=O)c2cc[n+](CC(=O)c3ccccc3)cc2)c1	proKLK7 act 30.9 | KLK7 act conf 63.3 | EDANS interfere 64.8
Cc1ccc2nc(NCC(N)=O)nc(-c3ccccc3)c2c1	proKLK7 act 30 (no result: CendR NRP1 mod) | KLK7 act conf 22 | EDANS interfere 34
COc1cc(=O)oc(C=O)c1C	none (no result: CendR NRP1 mod, CRFR2-BP antag, CRFR2-BP ag)
COCCn1c(C)cc(/C=C(\C#N)C(=O)OCC(=O)Nc2ccc(S(N)(=O)=O)cc2)c1C	proKLK7 act 14 | KLK7 act conf inactive | EDANS interfere inactive
Nc1ccc2nc(-c3ccc(Cl)cc3)[nH]c2c1	proKLK7 act 66 | KLK7 act conf 64 | EDANS interfere 66
COc1ccc(C(=O)OCCN2CCN(C3CN(Cc4cn(Cc5cccc(C)c5)nn4)S(=O)(=O)C3)CC2)cc1OC (stereo not drawn)	none (no result: CendR NRP1 mod, CRFR2-BP antag, CRFR2-BP ag)
CC(=O)CC[C@H]1CC[C@]2(CCCN(S(=O)(=O)C3CCCCC3)C2)O1	none (no result: CendR NRP1 mod, CRFR2-BP antag, CRFR2-BP ag)
O=C(Nc1ccc2c(c1)OCO2)c1cc(-c2ccc(O)cc2)on1	proKLK7 act 20 | KLK7 act conf 21 | EDANS interfere 14 | EDANS interf inactive
Nc1ccc(-c2nc3ccc(N)cc3[nH]2)cc1	proKLK7 act 87 | KLK7 act conf 69 | EDANS interfere 75
O=C(NC(Nc1nc2ccc([N+](=O)[O-])cc2s1)(C(F)(F)F)C(F)(F)F)c1cccnc1	CRFR2-BP antag 60, CRFR2-BP ag 57
COc1ccc(NC(=O)COc2ccc(/C=N/NC(=O)c3cccnc3)cc2OC)cc1	proKLK7 act 19.9 | KLK7 act conf inactive | EDANS interfere inactive
COC(=O)c1ccccc1NC(=O)Nc1ccc(Br)cn1	none
COc1ccc(NC(=O)CC(C)C)c([N+](=O)[O-])c1	none
CN(C)c1ccc(/C=C/c2ccc3ccccc3[n+]2C)cc1	none
CCN(C)c1nc(C)nc2c1nnn2Cc1ccccc1	none (no result: CendR NRP1 mod, CRFR2-BP antag, CRFR2-BP ag)
Cc1cc(NCCCn2ccnc2)n2c(nc3ccccc32)c1C#N	proKLK7 act 17 | KLK7 act conf 54 | EDANS interfere 72
O=C(O)c1ccc(/C=N/NC(=O)c2cc(-c3cccs3)nc3ccccc23)cc1	proKLK7 act 23.2 | KLK7 act conf 28.5 | EDANS interfere 20.6 | EDANS interf inactive
CN1CCSc2ccc(C(=O)NCc3cccc(F)c3)cc21	proKLK7 act 49.3 | KLK7 act conf 51.5 | EDANS interfere inactive | EDANS interf inactive
Nc1[nH]c(C(=O)c2ccccc2)c(-c2ccccc2)c1C(=O)NCCc1c[nH]c2ccccc12	none (no result: CendR NRP1 mod, CRFR2-BP antag, CRFR2-BP ag)
CCN1CCCC1Cn1cnc2c([nH]c3ccc(C)cc32)c1=O (stereo not drawn)	proKLK7 act 16 | KLK7 act conf inactive | EDANS interfere 5.0
C=CCNc1nc(Cl)nc(Nc2ccccc2)n1	none
O=C(O)c1cc2ccc3ccccc3c2oc1=O	proKLK7 act 31 | KLK7 act conf 79 | EDANS interfere 82
COc1ccc(/C=C2/CN(Cc3ccc(OC)cc3OC)C3=NC(c4ccc5ccccc5c4)CC(=O)N32)cc1 (stereo not drawn)	none (no result: CendR NRP1 mod, CRFR2-BP antag, proKLK7 act, CRFR2-BP ag)
FC(F)(F)c1nc2nc(Cl)c(Cl)nc2n1CCCN1CCOCC1	proKLK7 act 25 | KLK7 act conf inactive | EDANS interfere inactive
CCOC(=O)Nc1ccc(Oc2ccccc2)cc1	CRFR2-BP antag 57
CCCCOc1ccc(C(=O)N/C(=C/C=C/c2ccccc2)C(=O)NCCCO)cc1	CendR NRP1 mod 22.0
O=C(NC(=S)Nc1ccc(Cl)c(C(=O)O)c1)c1cccc(COc2ccccc2)c1	none
CCC(C#Cc1ccccc1)N(C)C(N)=NC(=O)/C=C/c1ccccc1 (stereo not drawn)	none (no result: CendR NRP1 mod, CRFR2-BP antag, proKLK7 act, CRFR2-BP ag)
COc1ccc(CN2CN3Cc4cc(F)ccc4C3CS2(=O)=O)cc1 (stereo not drawn)	none (no result: CendR NRP1 mod, CRFR2-BP antag, CRFR2-BP ag)
CCN1CCCCC(NC(=O)c2cc(OC)c(OC)c(OC)c2)C1=O (stereo not drawn)	none (no result: CendR NRP1 mod, CRFR2-BP antag, CRFR2-BP ag)

Compound activity from PubChem BioAssay.
